In ChEMBL document CHEMBL1133137, “Synthesis and biological effects of a new series of 2-amino-3-benzoylthiophenes as allosteric enhancers of A1-adenosine receptor” (Bioorg Med Chem Lett, 2000):

target: T1, Adenosine receptor A1 (Homo sapiens) (UniProt P30542); experiment: Percentage of response to 10 uM of PD-81723 on CHO cells expressing the cloned human A1-adenosine receptor at 1 uM; An increase of cAmp content of cells; type: functional, cell-based
T1 sequence (whole entry): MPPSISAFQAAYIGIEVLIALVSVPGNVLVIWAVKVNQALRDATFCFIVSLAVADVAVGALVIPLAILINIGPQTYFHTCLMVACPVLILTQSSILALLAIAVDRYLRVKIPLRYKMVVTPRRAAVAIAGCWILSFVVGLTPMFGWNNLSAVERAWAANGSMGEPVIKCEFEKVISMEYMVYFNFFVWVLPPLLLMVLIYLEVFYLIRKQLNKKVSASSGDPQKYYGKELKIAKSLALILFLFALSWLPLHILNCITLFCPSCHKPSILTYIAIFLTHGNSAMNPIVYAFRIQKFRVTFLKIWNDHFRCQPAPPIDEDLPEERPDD
Summary of the method: (§1)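 CHO cells stably expressing recombinant human A1 receptors (~8000 fmol/mg protein), thawed from low-passage frozen stocks, grown to confluence over 48–72 h in Ham's F-12 with 10% FBS and G-418. Test compound incubated 6 min at 36 °C with 0.05–0.1 nM CPA. Reaction stopped with HCl (final 50 mM). cAMP in acid extracts measured by radioimmunoassay. Reduction normalized to the response to 10 μM PD 81,723.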

Row | SMILES | Response
1 | Nc1sc2c(c1C(=O)c1ccc(Br)cc1)CCN(C(=O)OCc1ccccc1)C2 | Increased cAMP
2 | CCOC(=O)CN1CCc2c(sc(N)c2C(=O)c2ccc(Cl)cc2)C1 | Increased cAMP
3 | Nc1sc2c(c1C(=O)c1ccc(Cl)cc1)CCN(C(=O)OCc1ccccc1)C2 | Increased cAMP
4 | CCOC(=O)CN1CCc2c(sc(N)c2C(=O)c2ccccc2)C1 | Increased cAMP
5 | Nc1sc2c(c1C(=O)c1ccc(Cl)cc1)CCN(Cc1ccccc1)C2 | Increased cAMP
6 | Nc1sc2c(c1C(=O)c1ccc(Cl)cc1)CCN(CCc1ccc([N+](=O)[O-])cc1)C2 | Increased cAMP
7 | Nc1sc2c(c1C(=O)c1ccccc1)CCN(C(=O)OCc1ccccc1)C2 | Increased cAMP
8 | Cc1sc(N)c(C(=O)c2ccccc2)c1C | Increased cAMP
9 | Cc1ccc(S(=O)(=O)N2CCc3c(sc(N)c3C(=O)c3ccccc3)C2)cc1 | Increased cAMP
10 | Nc1sc2c(c1C(=O)c1ccc(F)cc1)CCN(C(=O)OCc1ccccc1)C2 | Increased cAMP
11 | Nc1sc2c(c1C(=O)c1ccc(I)cc1)CCC2 | Increased cAMP

target: T1, Adenosine receptor A1 (Homo sapiens); experiment: Percentage of response to 10 uM of PD-81723 on CHO cells expressing the cloned human A1-adenosine receptor at 10 uM concentration; type: functional, cell-based; summary of the method: as §1

Row | SMILES | Response
12 | Nc1sc2c(c1C(=O)c1ccc(F)cc1)CCCCC2 | 61%
13 | Nc1sc2c(c1C(=O)c1ccc(Cl)cc1)CCN(CCCc1ccccc1)C2 | 31%
14 | Nc1sc2c(c1C(=O)c1ccccc1)SCC2 | 68%
15 | Nc1sc2c(c1C(=O)c1ccc(Cl)cc1)CCCC2 | 86%
16 | Nc1sc2c(c1C(=O)c1ccccc1)CCN(CCc1ccc([N+](=O)[O-])cc1)C2 | 31%
17 | Nc1sc2c(c1C(=O)c1ccc(Br)cc1)CCCC2 | 67%
18 | Nc1sc2c(c1C(=O)c1ccccc1)CCNC2 | 12%
19 | COc1ccc(C(=O)c2c(N)sc3c2CCC3)cc1 | 42%
20 | Nc1sccc1C(=O)c1ccccc1 | 28%
21 | COc1ccc(C(=O)c2c(N)sc3c2CCCCC3)cc1 | 36%
22 | Nc1sc2c(c1C(=O)c1ccc(Cl)cc1)CCNC2 | 9%
23 | Cc1sc(N)c(C(=O)c2ccccc2)c1C | 19%

target: T1, Adenosine receptor A1 (Homo sapiens); experiment: The compound was tested for its percentage of response to 10 uM of PD-81723 on CHO cells expressing the cloned human A1-adenosine receptor at 1 uM; type: functional, cell-based; summary of the method: as §1

Row | SMILES | Response
24 | Nc1sc2c(c1C(=O)c1ccc(Cl)cc1)CCN(CCc1ccc([N+](=O)[O-])cc1)C2 | 13%

target: T1, Adenosine receptor A1 (Homo sapiens); experiment: Percentage of response to 10 uM of PD-81723 on CHO cells expressing the cloned human A1-adenosine receptor at 0.1 uM; type: functional, cell-based; summary of the method: as §1

Row | SMILES | Response
25 | Nc1sc2c(c1C(=O)c1ccccc1)CCNC2 | < 5%
26 | COc1ccc(C(=O)c2c(N)sc3c2CCC3)cc1 | < 5%
27 | COc1ccc(C(=O)c2c(N)sc3c2CCCCC3)cc1 | < 5%
28 | Nc1sc2c(c1C(=O)c1ccc(Cl)cc1)CCN(Cc1ccccc1)C2 | < 5%
29 | Nc1sc2c(c1C(=O)c1ccc(F)cc1)CCN(C(=O)OCc1ccccc1)C2 | < 5%

target: T1, Adenosine receptor A1 (Homo sapiens); experiment: The compound was tested for its percentage of response to 10 uM of PD-81723 on CHO cells expressing the cloned human A1-adenosine receptor at 0.1; change of less than 5% of allosteric enhancement.; type: functional, cell-based; summary of the method: as §1

Row | SMILES | Response
30 | Nc1sc2c(c1C(=O)c1ccc(Cl)cc1)CCN(C(=O)OCc1ccccc1)C2 | < 5%

target: T1, Adenosine receptor A1 (Homo sapiens); experiment: The compound was tested for its percentage of response to 10 uM of PD-81723 on CHO cells expressing the cloned human A1-adenosine receptor at 0.1 uM; An increase of cAmp content of cells; type: functional, cell-based; summary of the method: as §1

Row | SMILES | Response
31 | Nc1sc2c(c1C(=O)c1ccc(Br)cc1)CCN(C(=O)OCc1ccccc1)C2 | Increased cAMP

target: T1, Adenosine receptor A1 (Homo sapiens); experiment: The compound was tested for its percentage of response to 10 uM of PD-81723 on CHO cells expressing the cloned human A1-adenosine receptor at 10 uM; change of less than 5% of allosteric enhancement.; type: functional, cell-based; summary of the method: as §1

Row | SMILES | Response
32 | Nc1sc2c(c1C(=O)c1ccc(I)cc1)CCC2 | < 5%

target: T1, Adenosine receptor A1 (Homo sapiens); experiment: The compound was tested for its percentage of response to 10 uM of PD-81723 on CHO cells expressing the cloned human A1-adenosine receptor at 1 uM concentration; change of less than 5% of allosteric enhancement.; type: functional, cell-based; summary of the method: as §1

Row | SMILES | Response
33 | Nc1sc2c(c1C(=O)c1ccccc1)SCC2 | < 5%

target: T1, Adenosine receptor A1 (Homo sapiens); experiment: The compound was tested for its percentage of response to 10 uM of PD-81723 on CHO cells expressing the cloned human A1-adenosine receptor at 0.1 uM concentration; change of less than 5% of allosteric enhancement; type: functional, cell-based; summary of the method: as §1

Row | SMILES | Response
34 | Cc1sc(N)c(C(=O)c2ccccc2)c1C | < 5%

target: T1, Adenosine receptor A1 (Homo sapiens); experiment: The compound was tested for its percentage of response to 10 uM of PD-81723 on CHO cells expressing the cloned human A1-adenosine receptor at 10 uM; type: functional, cell-based; summary of the method: as §1

Row | SMILES | Response
35 | Nc1sc2c(c1C(=O)c1ccc(Cl)cc1)CCN(CCc1ccc([N+](=O)[O-])cc1)C2 | 31%

target: T1, Adenosine receptor A1 (Homo sapiens); experiment: Percentage of response to 10 uM of PD-81723 on CHO cells expressing the cloned human A1-adenosine receptor at 1 uM concentration; type: functional, cell-based; summary of the method: as §1

Row | SMILES | Response
36 | Nc1sc2c(c1C(=O)c1ccc(F)cc1)CCCCC2 | 36%
37 | Nc1sc2c(c1C(=O)c1ccc(Cl)cc1)CCN(CCCc1ccccc1)C2 | 15%
38 | Nc1sc2c(c1C(=O)c1ccc(Cl)cc1)CCCC2 | 58%
39 | Nc1sc2c(c1C(=O)c1ccccc1)CCN(CCc1ccc([N+](=O)[O-])cc1)C2 | 13%
40 | Nc1sc2c(c1C(=O)c1ccc(Br)cc1)CCCC2 | 67%
41 | Nc1sc2c(c1C(=O)c1ccccc1)CCNC2 | 9%
42 | COc1ccc(C(=O)c2c(N)sc3c2CCC3)cc1 | 43%
43 | Nc1sccc1C(=O)c1ccccc1 | 26%
44 | COc1ccc(C(=O)c2c(N)sc3c2CCCCC3)cc1 | 54%
45 | Nc1sc2c(c1C(=O)c1ccc(Cl)cc1)CCNC2 | 12%

target: T1, Adenosine receptor A1 (Homo sapiens); experiment: Percentage of response to 10 uM of PD-81723 on CHO cells expressing the cloned human A1-adenosine receptor at 0.1 uM concentration; type: functional, cell-based; summary of the method: as §1

Row | SMILES | Response
46 | Nc1sc2c(c1C(=O)c1ccc(F)cc1)CCCCC2 | 26%
47 | Nc1sc2c(c1C(=O)c1ccc(Cl)cc1)CCN(CCCc1ccccc1)C2 | 8%
48 | Nc1sc2c(c1C(=O)c1ccc(Cl)cc1)CCCC2 | 57%
49 | Nc1sc2c(c1C(=O)c1ccc(Br)cc1)CCCC2 | 50%
50 | Nc1sccc1C(=O)c1ccccc1 | 51%
51 | Nc1sc2c(c1C(=O)c1ccc(Cl)cc1)CCNC2 | 15%
52 | CCOC(=O)CN1CCc2c(sc(N)c2C(=O)c2ccc(Cl)cc2)C1 | 10%

target: T1, Adenosine receptor A1 (Homo sapiens); experiment: Percentage of response to 10 uM of PD-81723 on CHO cells expressing the cloned human A1-adenosine receptor at 10 uM; An increase of cAmp content of cells; type: functional, cell-based; summary of the method: as §1

Row | SMILES | Response
53 | CCOC(=O)CN1CCc2c(sc(N)c2C(=O)c2ccc(Cl)cc2)C1 | Increased cAMP
54 | Nc1sc2c(c1C(=O)c1ccc(Cl)cc1)CCN(C(=O)OCc1ccccc1)C2 | Increased cAMP
55 | CCOC(=O)CN1CCc2c(sc(N)c2C(=O)c2ccccc2)C1 | Increased cAMP
56 | Nc1sc2c(c1C(=O)c1ccc(Cl)cc1)CCN(Cc1ccccc1)C2 | Increased cAMP
57 | Nc1sc2c(c1C(=O)c1ccc(Cl)cc1)CCN(CCc1ccc([N+](=O)[O-])cc1)C2 | Increased cAMP
58 | Nc1sc2c(c1C(=O)c1ccccc1)CCN(C(=O)OCc1ccccc1)C2 | Increased cAMP
59 | Cc1ccc(S(=O)(=O)N2CCc3c(sc(N)c3C(=O)c3ccccc3)C2)cc1 | Increased cAMP
60 | Nc1sc2c(c1C(=O)c1ccc(F)cc1)CCN(C(=O)OCc1ccccc1)C2 | Increased cAMP

target: T1, Adenosine receptor A1 (Homo sapiens); experiment: The compound was tested for its percentage of response to 10 uM of PD-81723 on CHO cells expressing the cloned human A1-adenosine receptor at 10 uM; An increase of cAmp content of cells; type: functional, cell-based; summary of the method: as §1

Row | SMILES | Response
61 | Nc1sc2c(c1C(=O)c1ccc(Br)cc1)CCN(C(=O)OCc1ccccc1)C2 | Increased cAMP

target: T1, Adenosine receptor A1 (Homo sapiens); experiment: The compound was tested for its percentage of response to 10 uM of PD-81723 on CHO cells expressing the cloned human A1-adenosine receptor at 0.1 uM concentration; An increase of cAmp content of cells; type: functional, cell-based; summary of the method: as §1

Row | SMILES | Response
62 | Nc1sc2c(c1C(=O)c1ccccc1)SCC2 | Increased cAMP

target: T1, Adenosine receptor A1 (Homo sapiens); experiment: Percent response to 10 uM PD-81723 on CHO cells expressing human A1-adenosine receptor at 0.1 uM; An increase of cAmp content of cells; type: functional, cell-based; summary of the method: as §1

Row | SMILES | Response
63 | Nc1sc2c(c1C(=O)c1ccccc1)CCN(CCc1ccc([N+](=O)[O-])cc1)C2 | Increased cAMP
64 | CCOC(=O)CN1CCc2c(sc(N)c2C(=O)c2ccccc2)C1 | Increased cAMP
65 | Nc1sc2c(c1C(=O)c1ccc(Cl)cc1)CCN(CCc1ccc([N+](=O)[O-])cc1)C2 | Increased cAMP
66 | Nc1sc2c(c1C(=O)c1ccccc1)CCN(C(=O)OCc1ccccc1)C2 | Increased cAMP
67 | Cc1ccc(S(=O)(=O)N2CCc3c(sc(N)c3C(=O)c3ccccc3)C2)cc1 | Increased cAMP
68 | Nc1sc2c(c1C(=O)c1ccc(I)cc1)CCC2 | Increased cAMP
